From ChEMBL document CHEMBL2417398, “Synthesis, antileishmanial activity and structure-activity relationship of 1-N-X-phenyl-3-N'-Y-phenyl-benzamidines” (Eur J Med Chem, 2013) come the findings set out here.

For one series, the system named is Leishmania amazonensis. Put plainly: Antileishmanial activity against Leishmania amazonensis MHOM/BR/77/LTB0016 promastigotes after 24 hrs by cell counting. The class given is functional, organism-based. The essentials:
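L. amazonensis MHOM/BR/77/LTB0016 promastigotes grown at 25 °C in LIT medium with 10% (v/v) heat-inactivated FCS, harvested in late log phase and set to 4 x 10^6 /mL. Drugs in DMSO (up to 1.6% v/v) at 160 to 5 μg/mL for 24 h. Surviving parasites counted in a Neubauer chamber. Inhibition taken against DMSO and untreated controls. IC50 from linear regression of % inhibition versus log concentration.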

Series [1] in a line: Cytotoxicity against macrophages (unknown origin) at 320 ug/ml. As to conditions: macrophage. The class given is cell-based.
The next series concerns Leishmania braziliensis. Put plainly: Antileishmanial activity against Leishmania braziliensis promastigotes after 24 hrs by cell counting. The series is classed as functional, organism-based. The essentials:
(§1)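 Promastigotes given drugs in DMSO (at most 1.6% v/v) over 160 to 5 μg/mL for 24 h. Remaining parasites counted in a Neubauer chamber and % inhibition set against DMSO-only and parasite-only controls. IC50 derived by linear regression of % inhibition against log drug concentration.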

The test system of a further series is Leishmania chagasi. Put plainly: Antileishmanial activity against Leishmania chagasi promastigotes after 24 hrs by cell counting. The class given is functional, organism-based. The method, boiled down: as §1
Setting [2] is: Leishmania amazonensis, MHOM/BR/77/LTB0016, 24 h.

Consider `COc1ccc(/N=C(\Nc2ccccc2)c2cccc(OC)c2)cc1`, for which, in the series with Leishmania amazonensis (setting [2]), the logIC50 was 2.57. The same measure, in the same setting: in the case of `COc1ccc(/C(=N/c2ccccc2)Nc2cccc(Cl)c2)cc1` it was 1.11. For `COc1ccc(/C(=N/c2ccccc2)Nc2ccc(C)cc2)cc1`, the logIC50 in the series on Leishmania amazonensis (setting [2]) is 2.42. Compound `COc1ccc(/N=C(\Nc2ccccc2)c2ccccc2)cc1` showed a logIC50 with Leishmania amazonensis (setting [2]) of 2.8. As to `COc1ccc(/N=C(\Nc2ccccc2)c2ccc(OC)cc2)cc1` [listing 1 of 2 here], in series [1], the Activity turned out to be 15%. Besides, the logIC50 with Leishmania braziliensis stood at 1.52; with Leishmania chagasi, 1.95; with Leishmania amazonensis, 2.8. `COc1cccc(/C(=N/c2ccccc2)Nc2ccccc2)c1` returned a logIC50 in the series on Leishmania amazonensis (setting [2]) of 2.56. Compound `COc1ccc(/N=C(\Nc2ccc(OC)cc2)c2ccc(OC)cc2)cc1` yielded a logIC50 with Leishmania amazonensis (setting [2]) greater than 3. In the case of `COc1ccc(/N=C(\Nc2ccc(OC)cc2)c2ccccc2)cc1` [listing 1 of 2 here], the Activity in series [1] was determined as 100%. Besides, the logIC50 amounted to 2.25 with Leishmania braziliensis, 2.25 in the series on Leishmania chagasi and 2.24 in the series on Leishmania amazonensis. In turn, `COc1ccc(/C(=N/c2ccccc2)Nc2cccc([N+](=O)[O-])c2)cc1` returned a logIC50 in the series with Leishmania amazonensis (setting [2]) of 2.59. On the same count and under the same terms, in the case of `COc1ccc(/C(=N/c2ccccc2)Nc2ccc([N+](=O)[O-])cc2)cc1` it was 1.22; in that of `COc1ccc(/N=C(\Nc2ccccc2)c2ccc3c(c2)OCO3)cc1`, 1.6.

As for `COc1ccc(/N=C(\Nc2ccc(OC)cc2)c2ccccc2)cc1` [listing 2 of 2 here], the logIC50 is 2.13 in the series with Leishmania braziliensis (Leishmania braziliensis, 24 h); greater than 3 in the series with Leishmania chagasi (Leishmania chagasi, 24 h); 1.62 in the series with Leishmania amazonensis (setting [2]). Consider `COc1ccc(/C(=N/c2ccccc2)Nc2ccc(Cl)c([N+](=O)[O-])c2)cc1`, for which the logIC50 in the series on Leishmania amazonensis (setting [2]) worked out at 1.1. `COc1ccc(/C(=N/c2ccccc2)Nc2ccc(F)cc2)cc1`: the logIC50 in the series on Leishmania amazonensis (setting [2]) turned out to be 1.43. On the same count and under the same terms, in the case of `COc1ccc(/C(=N/c2ccccc2)Nc2ccc(O)cc2)cc1` it was 2.51. `COc1ccc(/C(=N/c2ccccc2)Nc2ccc(Cl)cc2)cc1`: the logIC50 with Leishmania amazonensis (setting [2]) stood at 1.9.

As for `COc1ccc(/C(=N/c2ccccc2)Nc2ccccc2)cc1` [listing 1 of 2 here], the logIC50 in the series on Leishmania braziliensis (Leishmania braziliensis, 24 h) is 2.05; in the series on Leishmania chagasi (Leishmania chagasi, 24 h), 2.76; with Leishmania amazonensis (setting [2]), 1.9.

For `N=C(N)c1ccc(OCCCCCOc2ccc(C(=N)N)cc2)cc1` [PENTAMIDINE], the Activity in series [1] is 100%. In addition, the logIC50 is 1.36 in the series on Leishmania braziliensis (Leishmania braziliensis, 24 h); 1.76 in the series with Leishmania chagasi (Leishmania chagasi, 24 h); 1.05 with Leishmania amazonensis (setting [2]). On to `COc1ccc(/C(=N/c2ccccc2)Nc2cccc(OC)c2)cc1`, for which the logIC50 with Leishmania amazonensis (setting [2]) stood at 1.68. For `COc1ccc(/C(=N/c2ccccc2)Nc2cccc(C)c2)cc1`, the logIC50 in the series with Leishmania amazonensis (setting [2]) was found to be 2.42.

Consider `COc1ccc(/C(=N/c2ccccc2)Nc2cccc(F)c2)cc1`, for which, in the series on Leishmania amazonensis (setting [2]), the logIC50 turned out to be 1.62. As for `COc1ccc(/C(=N/c2ccccc2)Nc2ccc(Br)cc2)cc1`, the logIC50 in the series with Leishmania amazonensis (setting [2]) was 1.34. With `COc1ccc(/C(=N/c2ccccc2)Nc2ccccc2)cc1` [listing 2 of 2 here], in series [1], the Activity result was “Non-toxic”. Also, the logIC50 with Leishmania braziliensis was 1.9; in the series on Leishmania chagasi, 1.91; with Leishmania amazonensis it was 1.85. Regarding `COc1ccc(/C(=N/c2ccccc2)Nc2ccc(S(N)(=O)=O)cc2)cc1`, the logIC50 in the series on Leishmania amazonensis (setting [2]) was determined as 1.79.

Consider `COc1ccc(/N=C(\Nc2ccccc2)c2ccc(OC)cc2)cc1` [listing 2 of 2 here], for which the logIC50 turned out to be 1.42 in the series on Leishmania braziliensis (Leishmania braziliensis, 24 h); 2.04 in the series on Leishmania chagasi (Leishmania chagasi, 24 h); 1.82 in the series with Leishmania amazonensis (setting [2]). In the series with Leishmania amazonensis (setting [2]), `COc1ccc(/C(=N/c2ccccc2)Nc2cccc(O)c2)cc1` came in with a logIC50 of 2.65.
